High-throughput results (PubChem BioAssay)
F508del corr: CFTR F508del correction in bronchial cells | activity (quench increase), % at 7.58 µM | 350,000 tested, 0.36% active | CFBE cells, YFP halide quenching; stimulated with forskolin plus potentiator P3; % fluorescence drop versus neutral controls;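 active = mean added fluorescence quench of at least 8% versus neutral control, with both replicates also reaching 8%; inconclusive = only one of the mean or replicate conditions met; inactive = mean below 8% and not both replicates reaching 8%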;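 also: cells transiently co-express mutant CFTR-F508del with the halide-sensitive YFP; corrector assay measuring rescue of mutant channel to the surface after 24 h compound exposure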
Cneo AK release: causes C. neoformans cell lysis | 360,000 tested, 0.2% active | lysis activity, % at 15 µM | adenylate kinase release luminescence, 4 h; normalised: neutral wells 0, clomiphene wells 100 | AID 651654;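 active = mean lysis activity across replicates of at least 80%, whatever share of replicates individually reach that level; inactive = mean lysis activity below 80%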
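Schedule: static 4 h at 37 °C with compound, 1 h detection; system: C. neoformans cells; benchmarks: Clomiphene as positive control; buffer or medium: fresh YPD medium; measure: luminescence rise reflecting yeast cell lysis; measured by: luminescent adenylate kinase detection reagent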
HIV Env fusion: blocks HIV Env-driven cell-cell fusion; HeLa-JRFL Env/CEM21 cell fusion, luciferase; inhibition, % at 12.3 µM; 360,000 tested, 1.1% active; AID 651610;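 active = mean replicate inhibition score of at least 50 and every replicate individually at or above 50; inconclusive = only one of the two criteria met; inactive = mean below 50 and not all replicates reaching 50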;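 also: 0% = plate neutral controls and 100% = maraviroc near 300 nM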
INS-1E GSIS act: GLuc luminescence reporter in INS-1E cells, primary screen for activators of glucose-dependent secretion of insulin; INS-1E GLuc reporter insulin secretion, 2-3 h; activation, % at 16.6 µM; 370,000 tested, 0.61% active; AID 743287;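 active = lowest replicate activation of at least 40%, so every replicate reaches that level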;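 also: 0% = median of neutral control wells and 100% = median of IBMX positive control wells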
miR-122 sensor: blocks miR-122 activity in Huh7 sensor cells; Huh7 miR-122 Renilla luciferase sensor, 48 h; neutral wells = 0, positive control = 100; activation (reporter increase), % at 12.5 µM; 340,000 tested, 0.3% active; AID 602342;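 active = mean replicate activation score at least 90 and every replicate individually at or above 90; inconclusive = only one of the two criteria met; inactive = neither criterion met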;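 also: higher luciferase means less miR-122 activity so hits act as miR-122 inhibitors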
Ecoli rRNA inh: selective bacterial rRNA inhibition in E. coli; E. coli WT GFP vs humanized-ribosome RFP mutants, fluorescence, 24 h; hits give low values; DMSO median 0, no signal -100; GFP signal change (wild-type ribosome), % (no concentration beside the values); 350,000 tested, 1.6% active;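 active = significant combined selectivity score with lowered wild-type GFP, culture density cut under 30%, mutant RFP and density less affected; inactive = any of these conditions unmet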
* hit, by the source's call; ? = inconclusive; nt = no result shown; [ ] = dose if it differs, or a comment. In the library only some 3.1% were active in any assay of this set; here they are far more common.

SMILES | F508del corr | Cneo AK release | HIV Env fusion | INS-1E GSIS act | miR-122 sensor | Ecoli rRNA inh
COc1ccccc1C#Cc1ccc2c(c1)O[C@H](CN(C)Cc1cccnc1)[C@H](C)CN([C@H](C)CO)S2(=O)=O | 2.1 | -5.4 | nt | -2.0 | 23.8[16.7 µM] | -3.4
O=C(NC1=NN(c2ccccc2)CC1)Nc1ccccc1F | 1.9 | 1.3 | -5.8 | -34.7 | -2.6 | -32.4*
O=C(CSc1ncnc2scc(-c3ccccc3)c12)Nc1ccc(C(=O)O)cc1 | -0.9 | -1.5 | 1.8 | 146.7* | -2.6 | -30.5
COCC(=O)Nc1ccc2c(c1)C(=O)N(C)C[C@@H](OC)[C@H](C)CN(Cc1ccccc1)[C@@H](C)CO2 | -1.3 | 112.0* | -17.1[16.7 µM] | -18.8 | 35.2[16.7 µM] | -5.0
O=C(C[C@H]1CC[C@@H](NC(=O)c2ccc3c(c2)OCO3)[C@@H](CO)O1)NCc1ccc(F)cc1 | 2.8 | 93.7* | -85.8[16.7 µM] | -5.2 | nt | -3.0
C[C@H](CO)N1C[C@H](C)[C@@H](CN(C)C(=O)C2CC2)Oc2cc(C#CCN(C)C)ccc2S1(=O)=O | 1.9 | nt | -7.1[16.7 µM] | 16.9 | 11.8[16.7 µM] | 9.0
CC(=O)Nc1cccc(-c2ccnc3c2CC(C)(C(=O)Nc2ccc4c(c2)OCO4)O3)c1 (centres undefined) | 10.1* | 0.7 | -19.0 | -13.9 | 15.2 | -22.1
O=C1N/C(=N\S(=O)(=O)Cc2ccccc2)S/C1=C/c1cc([N+](=O)[O-])ccc1O | -0.7 | nt | 12.8 | -12.5 | nt | -20.0*
COc1cc(CNn2c(C)n[nH]c2=S)cc(Br)c1OCc1ccc(F)cc1 | nt | nt | 27.7 | -9.3 | nt | -29.2
CC(=O)Nc1cccc(-n2nnc(SCC(=O)c3ccccc3)n2)c1 | 1.5 | nt | -27.0 | 0.1 | 5.6 | -36.4*
COc1ccc(C(=O)Nc2ccc3oc(Cc4ccc(Cl)cc4)nc3c2)cc1OC | 0.0 | -1.4 | ? | -17.0 | -6.0 | -14.5*
CO[C@@H]1CN(C)C(=O)c2ccc(NC(C)=O)cc2OC[C@@H](C)NC[C@@H]1C | -1.7 | nt | nt | 5.5 | nt | -0.5
Cc1cccc(NC(=O)CN2C(=O)S/C(=C\C(=O)Nc3ccc(Cl)cc3)C2=O)c1 | nt | 2.4 | 5.1 | 199.3* | 6.1 | nt
CO[C@H]1CN(C)C(=O)c2cc(NS(=O)(=O)c3ccccc3Cl)ccc2OC[C@H](C)NC[C@H]1C | -5.4 | 1.1 | -1.7[16.7 µM] | -0.9 | -7.3[16.7 µM] | 5.6
CC(C)[C@H](C)NC(=O)N(C)C[C@H]1OCc2ccccc2-c2c(n(C)c3ccccc23)C(=O)N([C@H](C)CO)C[C@@H]1C | nt | nt | nt | -24.2 | nt | -1.8
COC(=O)c1c(-c2ccc(C)cc2)csc1NC(=O)c1c(-c2ccccc2)noc1C | 8.5* | nt | 10.5 | nt | nt | 17.0
O=C(Nc1ccc(Cl)cc1)N[C@H]1CC[C@@H](CCn2cc(C3(O)CCCC3)nn2)O[C@@H]1CO | 0.0 | 0.1 | -5.4[16.7 µM] | -15.1 | 3.9[16.7 µM] | -1.6
CC(C)NC(=O)Nc1cccc2c1O[C@H](CN(C)C(=O)Nc1ccc(F)cc1)[C@H](C)CN([C@H](C)CO)C2=O | 0.6 | 52.4 | nt | 20.6 | -13.7[16.7 µM] | 4.6
C[C@@H]1CN([C@@H](C)CO)C(=O)c2cccc(NC(=O)c3ccncc3)c2O[C@@H]1CN(C)C | -0.8 | 56.2 | nt | 7.3 | 112.0*[16.7 µM] | 1.1
CC(=O)c1cc2c(cc1NC(=O)CN1CCCCCCC1)OCO2 | nt | -0.6 | -130.3 | nt | 7.3 | nt
Cc1ccc(NC(=O)COC(=O)CNC(=O)c2cccs2)cc1S(=O)(=O)N1CCOCC1 | -0.7 | 4.2 | 4.2 | -21.8 | 0.9 | -0.9
O=C(C[C@H]1CC[C@H](NC(=O)C2CCC2)[C@H](CO)O1)NCc1ccccc1Cl | -0.8 | 5.2 | -16.7[16.7 µM] | 10.8 | nt | 0.5
O=C(Nc1ccccc1)N1C[C@H]2[C@@H](c3ccccc31)[C@H](CO)N2C(=O)c1ccccn1 | 11.4* | -2.9 | nt | 16.5 | -4.5[16.7 µM] | 0.5
CCCCCCCCn1c2c(c(=N)c3ccccc31)CCC2 | 4.3 | nt | 55.5* | 59.0 | -16.2 | -59.0
COc1ccc(C(C)=O)cc1CC1(C)C(=O)Nc2ccc(OC(F)(F)F)cc21 (centres undefined) | -0.9 | -0.8 | 10.2 | -22.0 | -6.6 | -50.2
